One experiment relates to HCT-116. Briefly: Cytotoxicity against human HCT116 cells after 48 hrs by MTT assay. The class given is functional, cell-based. Conditions: HCT-116, 48 h. The method, boiled down: (§1)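 All three human tumour lines were screened in parallel by MTT colorimetric viability assay, with sorafenib as positive control. Antiproliferative potency was expressed as IC50.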
Background: Tetrazolium dyes change colour on reduction, which living cells bring about.

The next experiment deals with PC-3. The experiment in a line: Cytotoxicity against human PC3 cells after 48 hrs by MTT assay. It counts as functional, cell-based. Conditions: PC-3, 48 h. The method, boiled down: as §1
In another experiment the test system is MDA-MB-231. Briefly: Cytotoxicity against human MDA-MB-231 cells after 48 hrs by MTT assay. The class given is functional, cell-based. Conditions: MDA-MB-231, 48 h. Put shortly: as §1
Another experiment deals with Aorta. The experiment in a line: Antiangiogenic activity in Sprague-Dawley rat aortic ring assessed as inhibition of blood vessel formation at 0.1 uM after 6 days by inverted microscopic analysis. The class given is functional, tissue-based. Put shortly: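 Sprague-Dawley rat aortic segments were embedded in wells coated with growth factor-reduced Matrigel. They were cultured for 6 d with or without compound, and untreated wells served as control. Microvessel sprouting from the segments was scored.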

The structures appear in SMILES notation. Activity calls are given as the source filed them. No cut-off for these calls is given here.

Usually IC50 stands for the concentration that gives 50% inhibition. Turning to `CC(C)NC(=O)c1cc(Oc2cccc(NC(=S)Nc3ccc(Cl)cc3)c2)ccn1`, the IC50 in the experiment with HCT-116 came to 22.1 µM; in the experiment on PC-3, 21.2 µM; in the experiment on MDA-MB-231, 87.5 µM.

Regarding `CNC(=O)c1cc(Oc2cccc(NC(=S)Nc3ccc(Cl)c(C(F)(F)F)c3)c2)ccn1`, the values for the concentration for half-maximal inhibition (IC50) in the experiment with HCT-116, in the experiment with PC-3 and with MDA-MB-231 were 15.1 µM, 16.1 µM and 35.7 µM, respectively.

As to `CNC(=O)c1cc(Oc2cccc(NC(=S)Nc3ccc(OC(F)(F)F)cc3)c2)ccn1`, the half-inhibitory concentration (IC50) with HCT-116 is 33.8 µM; in the experiment with PC-3 it was 34.7 µM; in the experiment with MDA-MB-231, above 100 µM.

On to `O=C(c1cc(Oc2cccc(NC(=S)Nc3cccc(C(F)(F)F)c3)c2)ccn1)N1CCCC1`, for which the half-maximal inhibitory concentration (IC50) in the experiment with HCT-116 is 19.2 µM; in the experiment on PC-3 it was 27 µM; with MDA-MB-231, 35.4 µM.

As for `O=C(NC1CCCCC1)c1cc(Oc2cccc(NC(=S)Nc3cccc(C(F)(F)F)c3)c2)ccn1`, the half-maximal inhibitory concentration (IC50) in the experiment on HCT-116 is 8.4 µM; in the experiment on PC-3, 16.8 µM; in the experiment on MDA-MB-231, above 100 µM.

In the case of `CCNC(=O)c1cc(Oc2cccc(NC(=S)Nc3ccc(F)c(F)c3)c2)ccn1`, the IC50 in the experiment on HCT-116 was 30.3 µM; in the experiment on PC-3, 26.3 µM; in the experiment on MDA-MB-231 it was above 100 µM.

For the compound `O=C(NCc1ccccc1)c1cc(Oc2cccc(NC(=S)Nc3ccc(Cl)cc3)c2)ccn1`, the IC50 was 16.5 µM with HCT-116, 15.8 µM in the experiment with PC-3 and above 100 µM in the experiment on MDA-MB-231.

Take `O=C(NC1CCCCC1)c1cc(Oc2cccc(NC(=S)Nc3ccc(F)c(F)c3)c2)ccn1`: the results for the IC50 in the experiment with HCT-116, in the experiment with PC-3 and in the experiment with MDA-MB-231 were 8.9 µM, 8.1 µM and above 100 µM, respectively. Further, in the experiment on Aorta, the inhibition entry was “Active”.

For `CCNC(=O)c1cc(Oc2cccc(NC(=S)Nc3cccc(C(F)(F)F)c3)c2)ccn1`, the results for the IC50 in the experiment on HCT-116, in the experiment on PC-3 and in the experiment on MDA-MB-231 were 19.4 µM, 18.3 µM and 53.1 µM, respectively.

In the case of `O=C(c1cc(Oc2cccc(NC(=S)Nc3ccc(OC(F)(F)F)cc3)c2)ccn1)N1CCCC1`, the figures for the half-inhibitory concentration (IC50) in the experiment with HCT-116, with PC-3 and with MDA-MB-231 were 17.8 µM, 34.1 µM and 37.8 µM, respectively.

For the compound `O=C(NC1CC1)c1cc(Oc2cccc(NC(=S)Nc3ccc(Cl)c(C(F)(F)F)c3)c2)ccn1`, the concentration for half-maximal inhibition (IC50) was 9.3 µM in the experiment with HCT-116, 6.8 µM in the experiment on PC-3 and 21.2 µM in the experiment with MDA-MB-231.

Turning to `O=C(NC1CCCCC1)c1cc(Oc2cccc(NC(=S)Nc3ccc(Cl)c(C(F)(F)F)c3)c2)ccn1`, the results for the half-inhibitory concentration (IC50) with HCT-116, in the experiment on PC-3 and with MDA-MB-231 were 2.8 µM, 2.2 µM and 34.2 µM, respectively. Further, the inhibition result with Aorta is “Active”.

Regarding `CNC(=O)c1cc(Oc2cccc(NC(=S)Nc3ccc(Cl)cc3Cl)c2)ccn1`, the IC50 in the experiment on HCT-116 was 41.2 µM; in the experiment on PC-3, 37.8 µM; in the experiment on MDA-MB-231, above 100 µM.

As for `O=C(NC1CC1)c1cc(Oc2cccc(NC(=S)Nc3cccc(C(F)(F)F)c3)c2)ccn1`, the IC50 in the experiment with HCT-116 came out at 20.2 µM; with PC-3 it was 22.1 µM; in the experiment with MDA-MB-231, 34.8 µM.

Regarding `O=C(c1cc(Oc2cccc(NC(=S)Nc3ccc(F)c(F)c3)c2)ccn1)N1CCCC1`, the half-maximal inhibitory concentration (IC50) in the experiment with HCT-116 is 52 µM; in the experiment on PC-3, 45.6 µM; in the experiment on MDA-MB-231, above 100 µM.

Take `CNC(=O)c1cc(Oc2ccc(NC(=O)Nc3ccc(Cl)c(C(F)(F)F)c3)cc2)ccn1` [SORAFENIB]: the IC50 in the experiment on PC-3 worked out at 6.8 µM. Also, the inhibition entry in the experiment on Aorta was “Active”.

As to `CNC(=O)c1cc(Oc2cccc(NC(=S)Nc3ccc(F)c(F)c3)c2)ccn1`, the IC50 with HCT-116 was 30.3 µM; with PC-3, 33.1 µM; in the experiment on MDA-MB-231, above 100 µM.

For `O=C(NCc1ccccc1)c1cc(Oc2cccc(NC(=S)Nc3ccc(OC(F)(F)F)cc3)c2)ccn1`, the IC50 is 7.4 µM in the experiment on HCT-116, 6.8 µM in the experiment with PC-3 and above 100 µM in the experiment with MDA-MB-231.

On to `CNC(=O)c1cc(Oc2cccc(NC(=S)Nc3cccc(C(F)(F)F)c3)c2)ccn1`, for which the results for the half-inhibitory concentration (IC50) with HCT-116, in the experiment with PC-3 and in the experiment on MDA-MB-231 were 25.3 µM, 24.5 µM and above 100 µM, respectively.

As for `O=C(c1cc(Oc2cccc(NC(=S)Nc3ccc(Cl)c(C(F)(F)F)c3)c2)ccn1)N1CCCC1`, the values for the half-maximal inhibitory concentration (IC50) with HCT-116, in the experiment on PC-3 and with MDA-MB-231 were 22.4 µM, 12.1 µM and 40.2 µM, respectively.

Regarding `CC(C)NC(=O)c1cc(Oc2cccc(NC(=S)Nc3ccc(OC(F)(F)F)cc3)c2)ccn1`, the IC50 with HCT-116 is 18.1 µM; in the experiment on PC-3 it was 11.8 µM; with MDA-MB-231, above 100 µM.

For the compound `CNC(=O)c1cc(Oc2cccc(NC(=S)Nc3ccc(Cl)cc3)c2)ccn1`, the half-inhibitory concentration (IC50) was 39.4 µM with HCT-116, 24.1 µM with PC-3 and above 100 µM with MDA-MB-231.

As for `O=C(NCc1ccccc1)c1cc(Oc2cccc(NC(=S)Nc3cccc(C(F)(F)F)c3)c2)ccn1`, the results for the IC50 in the experiment on HCT-116, in the experiment with PC-3 and in the experiment with MDA-MB-231 were 7.5 µM, 11 µM and 75 µM, respectively.

Consider `CCNC(=O)c1cc(Oc2cccc(NC(=S)Nc3ccc(Cl)c(C(F)(F)F)c3)c2)ccn1`, for which the results for the half-inhibitory concentration (IC50) in the experiment with HCT-116, with PC-3 and with MDA-MB-231 were 6.9 µM, 8.5 µM and 22.1 µM, respectively. In addition, the inhibition result with Aorta was “Active”.

These data come from ChEMBL document CHEMBL2157976, “Design, synthesis and biological activities of sorafenib derivatives as antitumor agents” (Bioorg Med Chem Lett, 2012).
